From ChEMBL document CHEMBL5053555, “Design, Synthesis, and Evaluation of Potent, Selective, and Bioavailable AKT Kinase Degraders” (J Med Chem, 2021)
Activity calls are given as the source filed them. No cut-off for these calls is given here.

Legend:
[1] = molecular target: T1, Protein cereblon/AKT (Homo sapiens) (UniProt P31751+Q9Y243+P31749+Q96SW2); assay: Protac activity at CRBN/AKT in human PC-3 cells assessed as reduction in total AKT level at 1 uM after 24 hrs by Western blot analysis; assay type: cell-based
Outline: (§1)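 PC3 cells were exposed to compound at 1 μM for 24 h, with GSK690693 as reference inhibitor. Lysates were immunoblotted for total AKT, P-AKT S473, P-PRAS40 T246 and P-S6 S240/244, with β-actin as loading control. Detection was by HRP chemiluminescence on film.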

[2] = molecular target: T1, Protein cereblon/AKT (Homo sapiens); assay: Protac activity at CRBN/AKT in human PC-3 cells assessed as reduction in phosphorylated AKT level at 1 uM after 24 hrs by Western blot analysis; assay type: cell-based; outline: as §1
[3] = molecular target: T1, Protein cereblon/AKT (Homo sapiens); assay: Protac activity at CRBN/AKT in human BT-474 cells assessed as reduction in PRAS40 phosphorylation at 1 uM after 24 hrs by Western blot analysis; assay type: cell-based
Outline: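 BT474 cells were treated 24 h with compound and lysed in IP lysis buffer (Tris pH 7.5, Triton X-100, phosphatase and protease inhibitors). Lysates were normalised by BCA and run on 4–12% Bis–Tris gels with PVDF wet transfer. Blots were probed for total AKT, P-AKT S473, P-PRAS40 T246 and P-S6 S240/244, with β-actin loading control and HRP chemiluminescence.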

[4] = molecular target: T2, von Hippel-Lindau disease tumor suppressor/AKT (Homo sapiens) (UniProt P31751+Q9Y243+P31749+P40337); assay: Protac activity at VHL/AKT in human PC-3 cells assessed as reduction in phosphorylated AKT level at 1 uM after 24 hrs by Western blot analysis; assay type: cell-based; outline: as §1
[5] = molecular target: T2, von Hippel-Lindau disease tumor suppressor/AKT (Homo sapiens); assay: Protac activity at VHL/AKT in human PC-3 cells assessed as reduction in total AKT level at 1 uM after 24 hrs by Western blot analysis; assay type: cell-based; outline: as §1
MDA-MB-468 [6] = assay: Antiproliferative activity against human MDA-MB-468 cells assessed as growth inhibition incubated for 5 days by IncuCyte live-cell imaging analysis; assay type: functional; details: MDA-MB-468, 120 h, time 5 day
Mus musculus = assay: Toxicity in Swiss albino mouse assessed as tolerability at 50 mg/kg, ip measured upto 8 hrs by LC-MS/MS method; assay type: organism-based; details: in vivo
PC-3 = assay: Antiproliferative activity against human PC-3 cells assessed as growth inhibition incubated for 5 days by IncuCyte live-cell imaging analysis; assay type: functional; details: PC-3, 120 h, time 5 day
MDA-MB-468 [7] = assay: Induction of apoptosis in human MDA-MB-468 cells at 2.5 uM measured upto 120 hrs by IncuCyte live-cell automated imaging analysis; assay type: functional
Outline: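 MDA-MB-468 cells (1–3 × 10³/well, triplicate wells) grown with compound in DMEM/10% FBS at 37 °C, 5% CO₂. DRAQ7 at 1.5 μM was added to the medium, and apoptotic red-fluorescent counts were imaged on an IncuCyte over 5 days.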

BT-474 [8] = assay: Antiproliferative activity against human BT-474 cells assessed as growth inhibition incubated for 5 days by IncuCyte live-cell imaging analysis; assay type: functional; details: BT-474, 120 h, time 5 day
BT-474 [9] = assay: Inhibition of colony formation in human BT-474 cells at 0.1 to 10 uM after 14 days by crystal violet staining based assay; assay type: functional, cell-based; details: dose 0.1-10 µM, time 14.0 day
Outline: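 BT474 cells were cultured 14 days with compound, and medium plus compound was replenished every 2 days. Viable cells were stained with 0.5% crystal violet and quantified.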

[10] = mouse, in vivo, ip, 50 mg/kg, 2 h
[11] = molecular target: T2, von Hippel-Lindau disease tumor suppressor/AKT (Homo sapiens); assay: Protac activity at VHL/AKT in human PC-3 cells assessed as reduction in PRAS40 phosphorylation at 1 uM after 24 hrs by Western blot analysis; assay type: cell-based; outline: as §1
[12] = molecular target: T2, von Hippel-Lindau disease tumor suppressor/AKT (Homo sapiens); assay: Protac activity at VHL/AKT in human PC-3 cells assessed as reduction in S6 phosphorylation at 1 uM after 24 hrs by Western blot analysis; assay type: cell-based; outline: as §1

For `CCn1c(-c2nonc2N)nc2c(C#CC(C)(C)O)ncc(OCCCNCCCC(=O)NCCOCCOCCOCCNc3cccc4c3C(=O)N(C3CCC(=O)NC3=O)C4=O)c21` (centres undefined), the Activity [1] was “Active” and the Activity [2] was “Active”.
For `C[C@@H]1C[C@@H](O)c2ncnc(N3CCN(C(=O)[C@H](CNCCNC(=O)CCCCCCCCNc4cccc5c4C(=O)N(C4CCC(=O)NC4=O)C5=O)c4ccc(Cl)cc4)CC3)c21` (some centres undefined), the Activity [3] was “Active”.
With `CCn1c(-c2nonc2N)nc2c(C#CC(C)(C)O)ncc(OCCCNCCCC(=O)NCCOCCC(=O)N[C@H](C(=O)N3C[C@H](O)C[C@H]3C(=O)NCc3ccc(-c4scnc4C)cc3)C(C)(C)C)c21` the Activity [4] was “inactive” and the Activity [5] was “inactive”.
In the case of `C[C@@H]1C[C@@H](O)c2ncnc(N3CCN(C(=O)[C@H](CNCCC(=O)NCCCCCCCCNc4cccc5c4C(=O)N(C4CCC(=O)NC4=O)C5=O)c4ccc(Cl)cc4)CC3)c21` (some centres undefined), the GI50 (MDA-MB-468 [6]) was 5.7 µM, the Activity (Mus musculus) was “Non-Toxic” and the GI50 (PC-3) was 7.4 µM. The Activity (MDA-MB-468 [7]) was under 3%, the GI50 (BT-474 [8]) was 700 nM and the inhibition (BT-474 [9]) was “Active”. It also gave a Cmax [10] of 1400 nM.
In the case of `CCn1c(-c2nonc2N)nc2c(C#CC(C)(C)O)ncc(OCCCNCCCC(=O)NCCOCCOCCOCCOCCNc3cccc4c3C(=O)N(C3CCC(=O)NC3=O)C4=O)c21` (centres undefined), the Activity [1] was “Active” and the Activity [2] was “Active”.
`Cc1ncsc1-c1ccc([C@H](C)NC(=O)[C@H]2C[C@H](O)CN2C(=O)[C@@H](NC(=O)CCCCCCCCCCC(=O)NCCNC[C@@H](C(=O)N2CCN(c3ncnc4c3[C@H](C)C[C@H]4O)CC2)c2ccc(Cl)cc2)C(C)(C)C)cc1` gave a GI50 (BT-474 [8]) of 3100 nM.
For `CCn1c(-c2nonc2N)nc2c(C#CC(C)(C)O)ncc(OCCCNCCCC(=O)NCCOCCOCCOCC(=O)N[C@H](C(=O)N3C[C@H](O)C[C@H]3C(=O)NCc3ccc(-c4scnc4C)cc3)C(C)(C)C)c21`, the Activity [4] was “inactive” and the Activity [5] was “inactive”.
For `CCn1c(-c2nonc2N)nc2c(C#CC(C)(C)O)ncc(OCCCNCCCC(=O)NCCOCCNc3cccc4c3C(=O)N(C3CCC(=O)NC3=O)C4=O)c21` (centres undefined), the Activity [1] was “Active” and the Activity [2] was “Active”.
For `CCn1c(-c2nonc2N)nc2c(C#CC(C)(C)O)ncc(OCCCNCCCC(=O)NCCOCCOCCOCCOCCOCCNc3cccc4c3C(=O)N(C3CCC(=O)NC3=O)C4=O)c21` (centres undefined), the Activity [1] was “Active” and the Activity [2] was “Active”.
With `CCn1c(-c2nonc2N)nc2c(C#CC(C)(C)O)ncc(OCCCNCCCC(=O)NCCOCCOCC(=O)N[C@H](C(=O)N3C[C@H](O)C[C@H]3C(=O)NCc3ccc(-c4scnc4C)cc3)C(C)(C)C)c21` the Activity [4] was “inactive” and the Activity [5] was “inactive”.
For `CCn1c(-c2nonc2N)nc2c(C#CC(C)(C)O)ncc(OCCCNCCCC(=O)NCCOCCOCCOCCOCCOCCC(=O)N[C@H](C(=O)N3C[C@H](O)C[C@H]3C(=O)NCc3ccc(-c4scnc4C)cc3)C(C)(C)C)c21`, the Activity [4] was “inactive” and the Activity [5] was “inactive”.
With `CCn1c(-c2nonc2N)nc2c(C#CC(C)(C)O)ncc(OCCCNCCCC(=O)NCCCCCCCCCCC(=O)N[C@H](C(=O)N3C[C@H](O)C[C@H]3C(=O)NCc3ccc(-c4scnc4C)cc3)C(C)(C)C)c21` the Activity [4] was “Active”, the Activity [11] was “inactive” and the Activity [5] was “Active”. The Activity [12] was “Active”.
